Data from PubChem BioAssay.
The other results are listed elsewhere or left out. Active and inactive are the calls of the source.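 How the source made its calls, unless noted: active means mean inhibition above about 50% in the one-dose retest (limit read from the data); inactive means the rest.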

Tested on: not listed separately
Test: PERK-eIF2a-CHOP pathway stimulators, retested – cell-based, CHO-CHOP luciferase reporter, single concentration, confirmation (AID 463112; in the data active means activation above about 33%;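 further: 0% = DMSO wells and 100% = tunicamycin 10 µg/mL wells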)
Details: CHO-CHOP cells, CHOP-luciferase reporter luminescence; at 10 µM; stronger effect = higher value; percent of tunicamycin response, DMSO as zero
How it was run: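 Material: CHOP-luciferase reporter CHO cells; controls: tunicamycin 10 µg/mL as high control, DMSO alone as low control; signal: luciferase luminescence measured with Steady-Glo reagent; timing: overnight cell seeding before dosing, 6 h compound exposure at 37 °C; doses: 10 µM single point, 0.5% DMSO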
With `COc1ccc(OC)c(Nc2nc(-c3ccc(O)c(O)c3)cs2)c1` the activation was 187% (active). In the case of `C=CS(=O)c1sc(Cl)c(N2CCOCC2)c1[N+](=O)[O-]` (centres undefined), the activation is reported as -10.6% (inactive). With `CCCOC1CCCN(Cc2cn(C)nc2-c2ccccc2F)C1` (centres undefined) the activation was -0.8% (inactive). In the case of `O=C(N/N=C\c1cc2c(cc1Cl)OCO2)c1ccc(Br)s1`, the activation is reported as 50.2% (active). In the case of `COc1ccc(C(C[N+](=O)[O-])n2nc(C)cc2C)cc1` (centres undefined), the activation is reported as 60% (active). For `CN(C)CCCn1c(SCc2ccc(Cl)cc2)nnc1-c1ccncc1`, the activation was -0.025% (inactive). For `Nc1ccccc1SC(C[N+](=O)[O-])c1ccccc1` (centres undefined), the activation was -9.65% (inactive). With `CS(=O)(=O)N(Cc1ccccc1)c1ccc(C(=O)NN=C2CCCCCC2)cc1` the activation was -1.8% (inactive). For `COc1ccccc1/C=N\Nc1cc(C)nc(-n2nc(C)cc2C)n1`, the activation was 38% (active). With `O=C(NCCc1ccc(Cl)cc1)c1cccc(N2CCCC2=O)c1` the activation was 1.95% (inactive). For `Cc1cc(C(=O)CCl)c(C)n1CC1COc2ccccc2O1` (centres undefined), the activation was 60.3% (active). With `Cc1cccc(Nc2nc3c(S(=O)(=O)c4ccccc4)nnn3c3ccccc23)c1C` the activation was 128% (active). For `Cc1ccc(Cc2cnc(NC(=O)/C(C#N)=C/c3ccc(-c4cccc([N+](=O)[O-])c4)o3)s2)cc1`, the activation was 61.4% (active).

Target: Sentrin-specific protease 8 (Homo sapiens) (UniProt Q96LD8)
Sequence (Q96LD8 whole entry, looked up): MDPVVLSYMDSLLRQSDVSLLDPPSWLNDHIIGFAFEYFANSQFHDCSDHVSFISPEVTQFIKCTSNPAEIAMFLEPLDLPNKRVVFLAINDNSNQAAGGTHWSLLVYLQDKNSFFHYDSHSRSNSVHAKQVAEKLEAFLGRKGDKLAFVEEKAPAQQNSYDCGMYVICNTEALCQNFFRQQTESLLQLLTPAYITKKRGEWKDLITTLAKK
Test: human SENP8 peptidase blockers, hit retest – biochemical, luminescence, single concentration, confirmation (AID 488912;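 active means mean inhibition across replicates above about 50%, limit read from the data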)
Details: Recombinant SENP8, Z-RLRGG-aminoluciferin luminescence, 60 min; at 12.5 µM; stronger effect = higher value
With `CCCc1cc(C(=O)Nc2ccc(Cl)cn2)cs1` the inhibition was 73.5% (active). With `COc1ccc(-n2nnnc2-c2nc3ccccc3s2)cc1` the inhibition was 17.5% (inactive). With `Cc1cccc(/C(N)=N/OC(=O)c2ccccc2Cl)c1` the inhibition was 97.7% (active). For `O=C(Nc1nc2ccccc2s1)c1ccc2c(c1)OCO2`, the inhibition was 66% (active). For `COc1ccc(Nc2nc(-c3ccccc3)cs2)cc1`, the inhibition was 49.3% (inactive). With `O=c1oc2ccccc2cc1-c1cn(-c2ccccc2)c(=S)[nH]1` the inhibition was 39.3% (inactive). In the case of `c1ccc2[nH]c(-c3nc4ccccc4[nH]3)nc2c1`, the inhibition is reported as -14.2% (inactive). With `Cc1ccc(N/C=C/C(=O)c2ccccc2)cc1C` the inhibition was 34.5% (inactive).

Target: Sentrin-specific protease 6 (Homo sapiens) (UniProt Q9GZR1)
Sequence (Q9GZR1 628-1112 limits assumed): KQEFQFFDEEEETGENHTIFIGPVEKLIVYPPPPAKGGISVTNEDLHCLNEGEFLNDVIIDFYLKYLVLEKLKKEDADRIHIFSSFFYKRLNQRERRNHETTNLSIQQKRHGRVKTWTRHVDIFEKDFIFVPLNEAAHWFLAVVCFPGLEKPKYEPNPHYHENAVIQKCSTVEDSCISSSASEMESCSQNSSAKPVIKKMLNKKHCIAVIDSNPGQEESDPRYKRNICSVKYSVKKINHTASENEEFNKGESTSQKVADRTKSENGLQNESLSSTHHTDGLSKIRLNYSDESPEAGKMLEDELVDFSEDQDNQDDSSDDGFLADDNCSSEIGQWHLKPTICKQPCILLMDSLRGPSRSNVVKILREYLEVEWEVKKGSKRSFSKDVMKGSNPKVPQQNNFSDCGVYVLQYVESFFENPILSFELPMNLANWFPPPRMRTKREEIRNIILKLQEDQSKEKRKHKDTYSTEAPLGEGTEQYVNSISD
Test: inhibition of human SENP6 catalytic domain – biochemical, luminescence, single concentration, confirmation (AID 488915)
Details: recombinant SENP6, Z-RLRGG-aminoluciferin luminescence; at 12.5 µM; stronger effect = higher value
With `CCCc1cc(C(=O)Nc2ccc(Cl)cn2)cs1` the inhibition was 79.2% (active). In the case of `COc1ccc(-n2nnnc2-c2nc3ccccc3s2)cc1`, the inhibition is reported as 26.7% (inactive). In the case of `Cc1cccc(/C(N)=N/OC(=O)c2ccccc2Cl)c1`, the inhibition is reported as 98.9% (active). With `O=C(Nc1nc2ccccc2s1)c1ccc2c(c1)OCO2` the inhibition was 95.1% (active). With `COc1ccc(Nc2nc(-c3ccccc3)cs2)cc1` the inhibition was 89.6% (active). For `O=c1oc2ccccc2cc1-c1cn(-c2ccccc2)c(=S)[nH]1`, the inhibition was 47.9% (inactive). In the case of `c1ccc2[nH]c(-c3nc4ccccc4[nH]3)nc2c1`, the inhibition is reported as 42.7% (inactive). With `Cc1ccc(N/C=C/C(=O)c2ccccc2)cc1C` the inhibition was 73.8% (active).

Target: Sentrin-specific protease 7 (Homo sapiens) (UniProt Q9BQF6)
Sequence (Q9BQF6 706-1050 limits assumed): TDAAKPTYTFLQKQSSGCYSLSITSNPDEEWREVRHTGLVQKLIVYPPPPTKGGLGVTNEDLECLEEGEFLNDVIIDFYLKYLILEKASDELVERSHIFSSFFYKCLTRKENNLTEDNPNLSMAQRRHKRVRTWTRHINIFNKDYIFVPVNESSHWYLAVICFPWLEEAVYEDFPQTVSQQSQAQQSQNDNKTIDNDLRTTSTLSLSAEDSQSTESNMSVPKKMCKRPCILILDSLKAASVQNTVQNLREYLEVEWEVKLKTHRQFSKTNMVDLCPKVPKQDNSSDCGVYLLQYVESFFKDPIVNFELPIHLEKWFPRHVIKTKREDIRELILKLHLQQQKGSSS
Test: human SENP7 peptidase blockers, hit retest – biochemical, luminescence, single concentration, confirmation (AID 488917)
Details: recombinant SENP7, Z-RLRGG-aminoluciferin luminescence, 40 min; at 12.5 µM; stronger effect = higher value
For `CCCc1cc(C(=O)Nc2ccc(Cl)cn2)cs1`, the inhibition was 92.2% (active). With `COc1ccc(-n2nnnc2-c2nc3ccccc3s2)cc1` the inhibition was 4.7% (inactive). In the case of `Cc1cccc(/C(N)=N/OC(=O)c2ccccc2Cl)c1`, the inhibition is reported as 102% (active). In the case of `O=C(Nc1nc2ccccc2s1)c1ccc2c(c1)OCO2`, the inhibition is reported as 97.4% (active). With `COc1ccc(Nc2nc(-c3ccccc3)cs2)cc1` the inhibition was 100% (active). For `O=c1oc2ccccc2cc1-c1cn(-c2ccccc2)c(=S)[nH]1`, the inhibition was 81.7% (active). With `c1ccc2[nH]c(-c3nc4ccccc4[nH]3)nc2c1` the inhibition was 77.8% (active). With `Cc1ccc(N/C=C/C(=O)c2ccccc2)cc1C` the inhibition was 91.5% (active).

Target: Caspase-3 (Homo sapiens) (UniProt P42574)
Sequence (P42574 28-227 limits assumed): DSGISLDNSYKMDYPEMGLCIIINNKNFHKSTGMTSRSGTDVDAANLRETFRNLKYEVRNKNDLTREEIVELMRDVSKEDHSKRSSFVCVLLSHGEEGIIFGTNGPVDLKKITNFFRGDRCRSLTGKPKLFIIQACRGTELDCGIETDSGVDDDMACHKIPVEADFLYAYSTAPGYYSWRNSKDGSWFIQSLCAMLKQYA
Test: human caspase-3 activity blockade, out-of-family – biochemical, single concentration, selectivity assay for SENP inhibitor project, confirmation (AID 488918;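 active means mean inhibition above about 50%, limit read from the data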;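 further: plate controls were enzyme with DMSO for no effect and wells without caspase-3 for full effect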)
Details: purified caspase-3, Z-DEVD-aminoluciferin luminescence, 60 min; at 12.5 µM; stronger effect = higher value
For `CCCc1cc(C(=O)Nc2ccc(Cl)cn2)cs1`, the inhibition was 66.8% (active). For `COc1ccc(-n2nnnc2-c2nc3ccccc3s2)cc1`, the inhibition was 35.5% (inactive). In the case of `Cc1cccc(/C(N)=N/OC(=O)c2ccccc2Cl)c1`, the inhibition is reported as 97.2% (active). With `O=C(Nc1nc2ccccc2s1)c1ccc2c(c1)OCO2` the inhibition was 84.8% (active). In the case of `COc1ccc(Nc2nc(-c3ccccc3)cs2)cc1`, the inhibition is reported as 83.7% (active). With `O=c1oc2ccccc2cc1-c1cn(-c2ccccc2)c(=S)[nH]1` the inhibition was 81.8% (active). In the case of `c1ccc2[nH]c(-c3nc4ccccc4[nH]3)nc2c1`, the inhibition is reported as 77.3% (active). For `Cc1ccc(N/C=C/C(=O)c2ccccc2)cc1C`, the inhibition was 78.6% (active).

Tested on: not listed separately
Test: Ultra-Glo luciferase signal interference – biochemical, single concentration, SENP8 reaction pre-completed, artefact control for SENP inhibitor project, confirmation (AID 488919;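 active means mean inhibition above about 50% when retested at one dose, limit read from the data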;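 further: plate controls were DMSO wells with completed reaction for no effect and substrate without enzyme for full effect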)
Details: Pre-incubated SENP8/Z-RLRGG-aminoluciferin, luciferase luminescence interference; at 12.5 µM; stronger effect = higher value
For `CCCc1cc(C(=O)Nc2ccc(Cl)cn2)cs1`, the inhibition was 59.1% (active). With `COc1ccc(-n2nnnc2-c2nc3ccccc3s2)cc1` the inhibition was 1.6% (inactive). For `Cc1cccc(/C(N)=N/OC(=O)c2ccccc2Cl)c1`, the inhibition was 96.8% (active). With `O=C(Nc1nc2ccccc2s1)c1ccc2c(c1)OCO2` the inhibition was 18.6% (inactive). In the case of `COc1ccc(Nc2nc(-c3ccccc3)cs2)cc1`, the inhibition is reported as 53.8% (active). With `O=c1oc2ccccc2cc1-c1cn(-c2ccccc2)c(=S)[nH]1` the inhibition was 19.1% (inactive). For `c1ccc2[nH]c(-c3nc4ccccc4[nH]3)nc2c1`, the inhibition was 50.8% (active). With `Cc1ccc(N/C=C/C(=O)c2ccccc2)cc1C` the inhibition was 13.8% (inactive).

Target: Protein Mdm4 (Homo sapiens) + E3 ubiquitin-protein ligase Mdm2 (Homo sapiens) (UniProt O15151+Q00987)
Sequence (O15151 whole entry, looked up): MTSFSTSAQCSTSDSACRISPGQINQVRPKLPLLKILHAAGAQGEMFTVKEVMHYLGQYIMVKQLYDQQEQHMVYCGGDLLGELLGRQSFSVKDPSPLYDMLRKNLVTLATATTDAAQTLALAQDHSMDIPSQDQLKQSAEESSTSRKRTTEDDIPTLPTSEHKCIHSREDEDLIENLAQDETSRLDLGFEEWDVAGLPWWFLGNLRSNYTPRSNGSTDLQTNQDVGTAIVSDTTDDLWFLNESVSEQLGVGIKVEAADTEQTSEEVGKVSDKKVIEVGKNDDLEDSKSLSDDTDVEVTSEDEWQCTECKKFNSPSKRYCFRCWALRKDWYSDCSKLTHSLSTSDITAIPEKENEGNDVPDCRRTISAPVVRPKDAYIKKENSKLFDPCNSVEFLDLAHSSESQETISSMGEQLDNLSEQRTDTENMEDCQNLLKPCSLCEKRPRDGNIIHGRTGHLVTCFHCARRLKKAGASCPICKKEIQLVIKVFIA
Sequence (Q00987 whole entry, looked up): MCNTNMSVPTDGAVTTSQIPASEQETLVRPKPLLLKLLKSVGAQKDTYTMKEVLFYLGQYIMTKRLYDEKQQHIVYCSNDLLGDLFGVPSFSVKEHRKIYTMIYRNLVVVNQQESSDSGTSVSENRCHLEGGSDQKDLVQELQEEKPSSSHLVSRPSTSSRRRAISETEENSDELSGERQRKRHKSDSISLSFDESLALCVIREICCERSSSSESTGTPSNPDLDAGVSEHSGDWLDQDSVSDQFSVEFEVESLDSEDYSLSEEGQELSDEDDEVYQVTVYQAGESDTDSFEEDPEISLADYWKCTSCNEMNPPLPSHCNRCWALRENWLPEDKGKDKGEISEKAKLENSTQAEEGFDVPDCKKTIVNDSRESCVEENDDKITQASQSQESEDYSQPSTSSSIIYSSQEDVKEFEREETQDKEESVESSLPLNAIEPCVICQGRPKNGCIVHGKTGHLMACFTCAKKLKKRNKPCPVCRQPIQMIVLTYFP
Test: human Mdm2/MdmX binding disruption – cell-based, luminescence, single concentration, set 2, confirmation (AID 504601;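 active means mean inhibition of the luminescence signal across two replicates at or above 26 percent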)
Details: SaOS-2 split-luciferase Mdm2/MdmX complementation, at 8 µM, stronger effect = higher value
In the case of `COc1ccccc1-n1nnnc1S(=O)(=O)Cc1ccc(Cl)cc1`, the inhibition is reported as 103% (active). For `C=C(C)C(=O)O[C@H]1C/C(C)=C\C(=O)/C=C(\C)[C@H](O)[C@@H]2OC(=O)C(=C)[C@@H]21`, the inhibition was 103% (active). For `OCCCNc1nccc(-c2cc(Nc3cccc(Cl)c3)ncn2)n1`, the inhibition was 102% (active). In the case of `O=c1oc2ccccc2cc1-c1cn(-c2ccccc2)c(=S)[nH]1`, the inhibition is reported as 92% (active). With `NC(N)=N/N=C/c1ccc(OCc2ccc(Cl)cc2Cl)cc1` the inhibition was 102% (active). For `COc1ccc2cc1Oc1ccc(cc1)C[C@H]1c3cc(c(OC)cc3CCN1C)Oc1c(O)c(OC)cc3c1[C@H](C2)N(C)CC3`, the inhibition was 104% (active).
